The record followed here is ChEMBL document CHEMBL1821656, “Design, synthesis, and evaluation of inhibitors of Norwalk virus 3C protease” (Bioorg Med Chem Lett, 2011).

Each structure is given as a SMILES string.

Data set [1] deals with Norwalk virus. In words: Inhibition of recombinant Norwalk virus 3C protease using Edans-EPDFHLQGPEDLAK-Dabcyl as substrate at [compound]/[substrate] ratio of 25 preincubated for 30 mins measured for 30 mins by spectrofluorometry. Further details: concentration or dose not given beside the values.
Data set [2] is described as follows: Cytotoxicity against human HG23 cells after 48 hrs. Particulars: read-out: TD50. The format is cell-based. The procedure, abridged: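 HG23 cells carrying the Norwalk replicon were used 1 day after plating at 80-90% confluence. They were exposed for 48 hr to compound at 0 (DMSO mock) to 320 μM. Viability was measured with a commercial cytotoxicity kit, and the median toxic dose (TD50) was calculated.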

For data set [3], the system named is Norwalk virus. In words: Antiviral activity against Norwalk virus in NV replicon-harboring HG23 cells assessed as inhibition of viral replication after 24 hrs by analyzing NV genome level using qRT-PCR. The format is functional. Particulars: HG23, 24 h, read-out: ED50 (the source's name). The method in brief: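 HG23 cells (stably harbouring NV replicon), 1 day old and 80–90% confluent, treated with compound at 0 (DMSO mock) to 320 μM. NV genome levels quantified by qRT-PCR after 24 h of treatment.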
(Replicon systems follow genome replication, usually without infectious particles.)

The nature of data set [4]: (§1) Inhibition of recombinant Norwalk virus 3C protease using Edans-EPDFHLQGPEDLAK-Dabcyl as substrate preincubated for 30 mins measured for 30 mins by spectrofluorometry. The method in brief:
(§2)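 Enzyme (final 2.5 μM) was held at 30 °C in pH 8.0 sodium phosphate (50 mM) containing 120 mM NaCl and 6 mM DTT. The fluorescence increase was monitored 30 min at 360/460 nm excitation/emission.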

A short description of data set [5]: Cytotoxicity against mouse […] cells after 12 to 24 hrs relative to ribavirin. The format is cell-based. The settings on record: read-out: TD50 (the source's name).
The test system of data set [6] is Norwalk virus. Described as §1. The procedure, abridged: as §2

What is called inhibition is the relative decrease from the control value, in per cent. For orientation: IC50 means the concentration that gives 50% inhibition.

For the compound `O=C[C@H](CC1CCNC1=O)NC(=O)[C@H](Cc1ccccc1)NC(=O)N1CCOCC1` (stereo partly specified), the inhibition in the data set on Norwalk virus [1] is less than 25%.

For the compound `CC(C)C[C@H](NC(=O)OCc1ccccc1)C(=O)N[C@H](CO)CC1CCNC1=O` (stereo partly specified), the inhibition in the data set on Norwalk virus [1] was less than 25%.

On to `CCCC[C@H](NC(=O)CNC(=O)OCc1ccccc1)C(=O)N[C@H](CO)CC1CCNC1=O` (stereo partly specified), for which, in the data set with Norwalk virus [1], the inhibition is less than 25%.

For the compound `CC(C)C[C@H](NC(=O)CNC(=O)OCc1ccccc1)C(=O)N[C@H](C=O)CC1CCNC1=O` (stereo partly specified), the CC50 at 48 h in data set [2] is greater than 320 µM. Besides, the EC50 in the data set on Norwalk virus [3] worked out at 7.8 µM. Moreover, the half-inhibitory concentration (IC50) in data set [4] stood at 1.45 µM. The CC50 in data set [5] is greater than 320 µM.

Take `CC(C)C[C@H](NC(=O)OCc1ccccc1)C(=O)N[C@@H](CC1CCNC1=O)C(=O)C(=O)NC(C)C` (stereo partly specified): the inhibition in the data set on Norwalk virus [1] was less than 25%.

With `CC(C)C[C@H](NC(=O)N1CCOCC1)C(=O)N[C@H](C=O)CC1CCNC1=O` (stereo partly specified), in data set [4], the IC50 turned out to be 7.2 µM.

As for `CC(C)C[C@H](NC(=O)CNC(=O)OCc1ccccc1)C(=O)N[C@H](CO)CC1CCNC1=O` (stereo partly specified), in the data set on Norwalk virus [1], the inhibition was less than 25%.

`CC[C@@H](C)[C@H](NC(=O)CNC(=O)OCc1ccccc1)C(=O)N[C@H](C=O)CC1CCNC1=O` (stereo partly specified): in data set [4], the half-inhibitory concentration (IC50) worked out at 7.5 µM.

As for `CCCC[C@H](NC(=O)CNC(=O)OCc1ccccc1)C(=O)N[C@H](C=O)CC1CCNC1=O` (stereo partly specified), the IC50 in data set [4] was 0.87 µM.

For `CC(C)C[C@H](NC(=O)OCc1ccccc1)C(=O)N[C@H](C=O)CC1CCNC1=O` (stereo partly specified), the CC50 at 48 h in data set [2] is greater than 320 µM. The concentration for half-maximal inhibition (IC50) in data set [4] was 1.82 µM. In the data set on Norwalk virus [6], the inhibition result is “Dose-dependent effect”. In addition, the CC50 in data set [5] is greater than 320 µM.
